Measurements reported in PubChem BioAssay.
Activity calls are given as the source filed them.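 How the source made its calls, unless noted: active means Her2 level under about 52% in both replicate screens, with viability over 70% of control (limit read from the data); inconclusive means Her2 under the limit in one screen only, or viability under 70%; inactive means Her2 level above the set limit.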

How the values were obtained:
[1] = reducers of endogenous Her2 protein level, primary screen, SKBR3 breast tumor cells, AlphaScreen, ATP viability (AID 461); conditions: 18-24 h, measured here: SKBR3 viability, ATP luminescence, at 10 µM;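 on Her2 level: lower value means less Her2 protein in the cells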;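 on viability: percent of carrier control wells set as 100% viability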
[2] = target: Receptor tyrosine-protein kinase erbB-2 (Homo sapiens) (UniProt P04626); assay: as above; conditions: 18-24 h, at 10 µM, stronger effect = lower value
Chain of Receptor tyrosine-protein kinase erbB-2 (Homo sapiens) (P04626 whole entry, looked up): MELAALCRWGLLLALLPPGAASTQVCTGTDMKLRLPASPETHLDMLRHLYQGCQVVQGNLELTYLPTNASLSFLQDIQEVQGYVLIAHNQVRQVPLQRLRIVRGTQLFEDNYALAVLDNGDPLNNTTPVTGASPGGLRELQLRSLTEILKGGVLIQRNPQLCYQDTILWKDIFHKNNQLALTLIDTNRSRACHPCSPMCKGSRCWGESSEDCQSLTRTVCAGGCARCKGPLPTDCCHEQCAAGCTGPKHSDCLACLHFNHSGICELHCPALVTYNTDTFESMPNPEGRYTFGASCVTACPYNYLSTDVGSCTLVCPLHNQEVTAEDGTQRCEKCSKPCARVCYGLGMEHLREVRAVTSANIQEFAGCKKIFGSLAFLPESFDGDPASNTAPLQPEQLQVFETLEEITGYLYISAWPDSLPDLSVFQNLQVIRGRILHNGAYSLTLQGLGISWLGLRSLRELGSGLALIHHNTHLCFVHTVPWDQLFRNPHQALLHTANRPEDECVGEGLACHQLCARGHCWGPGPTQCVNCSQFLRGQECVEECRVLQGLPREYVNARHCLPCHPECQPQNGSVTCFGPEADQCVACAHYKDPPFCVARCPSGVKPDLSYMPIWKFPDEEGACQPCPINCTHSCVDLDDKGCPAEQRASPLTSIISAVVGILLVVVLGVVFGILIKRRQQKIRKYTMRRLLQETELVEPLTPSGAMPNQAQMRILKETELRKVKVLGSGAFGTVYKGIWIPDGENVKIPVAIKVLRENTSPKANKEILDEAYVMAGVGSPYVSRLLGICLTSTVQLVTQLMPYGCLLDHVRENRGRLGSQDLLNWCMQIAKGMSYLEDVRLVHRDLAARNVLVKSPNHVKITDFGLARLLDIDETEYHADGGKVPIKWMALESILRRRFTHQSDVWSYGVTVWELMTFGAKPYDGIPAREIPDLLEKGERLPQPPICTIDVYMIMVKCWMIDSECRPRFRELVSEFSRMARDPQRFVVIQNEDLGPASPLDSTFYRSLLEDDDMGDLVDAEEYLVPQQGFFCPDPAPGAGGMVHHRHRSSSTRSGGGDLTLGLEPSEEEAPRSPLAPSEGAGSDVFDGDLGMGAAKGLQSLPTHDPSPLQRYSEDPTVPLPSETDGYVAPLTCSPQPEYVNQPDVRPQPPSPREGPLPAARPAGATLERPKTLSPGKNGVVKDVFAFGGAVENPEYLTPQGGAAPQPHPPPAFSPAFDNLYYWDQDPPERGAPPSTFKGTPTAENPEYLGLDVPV

[3] = SK-BR-3 cell growth inhibitors, pilot screen, 24 h, human (AID 572;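 active means viability at or below 10% of carrier control in both of two separate runs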;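 further: compound exposure lasted between 18 and 24 h rather than exactly 24 h; 100% = carrier-treated control wells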); conditions: SK-BR-3 viability, CellTiter-Glo luminescence, at 10 µM, stronger effect = lower value
[4] = HUVEC growth inhibition – cell-based, human, primary screen (AID 575;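 active means viability at or below 30% in both replicate assays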;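 further: 100% = median of untreated cell wells with 0.1% DMSO on each plate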); conditions: HUVEC proliferation, CellTiter-Glo luminescence, 72 h; at 10 µM; stronger effect = lower value
How it was run: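 System: primary human umbilical vein endothelial cells; Quantity: 1250 endothelial cells in each well; Buffer or medium: supplemented EBM, 2% fetal bovine serum; Doses: one dose, 10 µM final, 0.1% DMSO; Incubation: 72 h compound incubation; Technique: ATP-based CellTiter-Glo luminescent read; Evaluation: percent of median DMSO-control luminescence; Controls: vehicle and MePR control wells.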

[5] = growth inhibitors of H69AR lung tumor, primary screen, human, duplicate replicates (AID 580;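 active means viability at or under a set limit in both replicates, limit being median viability minus 3 SD, cut at about 48% in these data, passing the limit was not always enough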;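 further: 100% = mean luminescence of untreated wells and 0% = no signal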); conditions: H69AR lung tumor cells viability, ATP luminescence, 72 h; at 10 µM; stronger effect = lower value
[6] = reversal of MRP1-mediated doxorubicin resistance, pilot screen, H69AR cells, doxorubicin co-treatment (AID 601;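 active means viability loss from added drug above about 55%, and viability with drug at most 40%, in both replicates, limit read from the data, passing the limit was not always enough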); conditions: CellTiter-Glo, 72 h, at 10 µM; for differential viability (reversal): stronger effect = higher value
[7] = 384-well plate pilot, post-Golgi transport modulator project, inhibition of yeast transport mutant growth (AID 636; in the data active means inhibition above about 31%); conditions: absorbance 615 nm, about 18 h, stronger effect = higher value
[8] = growth suppression of yeast trafficking mutant, preliminary HTS, modulators of trafficking downstream of Golgi apparatus project, 1536-format plate, OD 615 nm (AID 637; in the data active means inhibition above about 30%); conditions: yeast transport mutant growth, absorbance 615 nm, 18 h; stronger effect = higher value
[9] = H69AR cells + 2 uM doxorubicin, measured here: viability with 2 uM doxorubicin, stronger effect = lower value
[10] = H69AR cells, compound alone cytotoxicity

Compound | viability [1] | Her2 level [2] | viability [3] | viability [4] | viability [5] | differential viability (reversal) ([6]; H69AR cells + 2 uM doxorubicin) | viability [6, 9] | viability [6, 10] | inhibition [7] | inhibition [8]
Cc1cccc(CS(=O)(=O)Cc2ccc(C(=O)NCC3CCCO3)o2)c1 (stereo not given) | 85.5% | 108% (inactive) | 85.5% (inactive) | 114% (inactive) | 94.7% (inactive) | -7.89% (inactive) | 103% | 94.7% | -2.89% (inactive) | -4.19% (inactive)
CCCn1c2ccccc2c2nnc(SCC(=O)OCC)nc21 | 95% | 78.5% (inactive) | 95% (inactive) | 88.8% (inactive) | 91.2% (inactive) | 11% (inactive) | 80.2% | 91.2% | -0.66% (inactive) | 3.64% (inactive)
CC1CN(C(=O)CSc2nnc(-c3ccncc3)n2-c2ccccc2)CC(C)O1 (stereo not given) | 101% | 112% (inactive) | 101% (inactive) | 103% (inactive) | 97.6% (inactive) | -5% (inactive) | 103% | 97.6% | -1.08% (inactive) | 0.32% (inactive)
O=C(Nc1ccc2c(c1)OCO2)c1cncc(Br)c1 | 108% | 77% (inactive) | 108% (inactive) | 82% (inactive) | 92.6% (inactive) | 2.14% (inactive) | 90.5% | 92.6% | -4.27% (inactive) | 5.25% (inactive)
CN(C)CCCN1C(=O)C(=O)/C(=C(/O)c2ccncc2)C1c1cccc(Br)c1 (stereo not given) | 90.5% | 97% (inactive) | 90.5% (inactive) | 118% (inactive) | 94.5% (inactive) | 5.26% (inactive) | 89.3% | 94.5% | -2.93% (inactive) | -5.9% (inactive)
COc1ccc(CCNC(=O)C2CCN(S(=O)(=O)c3cc(OC)ccc3OC)CC2)cc1 | 93% | 95% (inactive) | 93% (inactive) | 114% (inactive) | 103% (inactive) | 5.9% (inactive) | 96.8% | 103% | -7.97% (inactive) | 4.59% (inactive)
CCOc1ccc2nc(NC(=O)CSc3nnnn3C3CCCCC3)sc2c1 | 92% | 108% (inactive) | 92% (inactive) | 59.7% (inactive) | 63.5% (inactive) | 4.67% (inactive) | 58.8% | 63.5% | 9.08% (inactive) | -0.33% (inactive)
Cc1cc(C)cc(N2CCCn3c2nc2c3c(=O)n(CCN3CCOCC3)c(=O)n2C)c1 | 101% | 81% (inactive) | 101% (inactive) | 97.2% (inactive) | 83.3% (inactive) | -0.035% (inactive) | 83.3% | 83.3% | -7.2% (inactive) | -3.44% (inactive)
CN(C)/C=N/c1ncnc2c1cnn2-c1ccc(C(F)(F)F)cn1 | 108% | 100% (inactive) | 108% (inactive) | 104% (inactive) | 81.8% (inactive) | -0.51% (inactive) | 82.3% | 81.8% | -4.42% (inactive) | -4.29% (inactive)
COc1ccc(-c2cc(C(F)(F)F)nc(N3CCN(c4ccc(F)cc4)CC3)n2)cc1OC | 78.5% | 88% (inactive) | 78.5% (inactive) | 71.7% (inactive) | 85.5% (inactive) | 6.42% (inactive) | 79.1% | 85.5% | -2.97% (inactive) | 13.9% (inactive)
Cc1ccc(S(=O)(=O)NCCNC(=O)c2ccccc2)cc1 | 99% | 82% (inactive) | 99% (inactive) | 105% (inactive) | 99.2% (inactive) | 19.7% (inactive) | 79.5% | 99.2% | -8.92% (inactive) | -0.83% (inactive)
CC1(C)OC(=O)C(=CNc2ccccc2F)C(=O)O1 | 102% | 83.5% (inactive) | 102% (inactive) | 97.6% (inactive) | 91.2% (inactive) | -1.11% (inactive) | 92.4% | 91.2% | -2.99% (inactive) | 2.06% (inactive)
COc1cc2c(cc1NC(=O)CN1CCN(S(=O)(=O)c3ccc(F)cc3)CC1)oc1ccccc12 | 93.5% | 105% (inactive) | 93.5% (inactive) | 66.4% (inactive) | 95.7% (inactive) | 1.29% (inactive) | 94.4% | 95.7% | -2.37% (inactive) | 3.33% (inactive)
Cc1csc(NC(=O)CCCSc2nc3ccccc3s2)n1 | 100% | 71% (inactive) | 100% (inactive) | 62.9% (inactive) | 96% (inactive) | 0.115% (inactive) | 95.9% | 96% | -5.87% (inactive) | 5.57% (inactive)
COC(=O)Nc1ccc(S(=O)(=O)N2CCN(c3ccc(F)cc3)CC2)cc1 | 96.5% | 106% (inactive) | 96.5% (inactive) | 86.9% (inactive) | 97.1% (inactive) | 3.18% (inactive) | 94% | 97.1% | -4.61% (inactive) | 9.84% (inactive)
Oc1c(Cl)cc(Cl)cc1CNc1ccc(Br)cn1 | 100% | 88% (inactive) | 100% (inactive) | 74.8% (inactive) | 93.2% (inactive) | -3.58% (inactive) | 96.8% | 93.2% | 1.58% (inactive) | 13.4% (inactive)

Compound | viability [1] | Her2 level [2] | viability [3] | viability [4] | viability [5] | differential viability (reversal) ([6]; H69AR cells + 2 uM doxorubicin) | viability [6, 9] | viability [6, 10] | inhibition [7] | inhibition [8]
CCOC(=O)CNC(=O)c1c(C)nn(-c2ccccc2)c1Cl | 98.5% | 86.5% (inactive) | 98.5% (inactive) | 96.2% (inactive) | 90% (inactive) | -0.915% (inactive) | 90.9% | 90% | -2.63% (inactive) | -7.27% (inactive)
CC(C)OC(=O)CSc1nnc(Cc2ccccc2)n1Cc1ccco1 | 92.5% | 91.5% (inactive) | 92.5% (inactive) | 84.7% (inactive) | 92.4% (inactive) | 6.06% (inactive) | 86.3% | 92.4% | -4.27% (inactive) | 14.1% (inactive)
O=C1CCn2nc(-c3ccc(Cl)cc3)cc2N1 | 106% | 96% (inactive) | 106% (inactive) | 31.3% (inactive) | 97.8% (inactive) | 5.93% (inactive) | 91.8% | 97.8% | -2.18% (inactive) | 1.83% (inactive)
COc1cccc(C(=O)N2CCCC(c3nc(-c4cccs4)no3)C2)c1 (stereo not given) | 98% | 81.5% (inactive) | 98% (inactive) | 93.4% (inactive) | 95.5% (inactive) | 2.9% (inactive) | 92.6% | 95.5% | -7.43% (inactive) | 4.26% (inactive)
CCSc1nnc(NC(=O)CCNS(=O)(=O)c2cc(Br)cnc2N)s1 | 79.5% | 107% (inactive) | 79.5% (inactive) | 76.8% (inactive) | 107% (inactive) | 1.07% (inactive) | 106% | 107% | -1.04% (inactive) | -0.82% (inactive)
CCCc1[nH]nc2c1C(c1cccc(OC(=O)c3ccco3)c1)C(C#N)=C(N)O2 (stereo not given) | 93.5% | 72% (inactive) | 93.5% (inactive) | 81.6% (inactive) | 95.3% (inactive) | 1.18% (inactive) | 94.1% | 95.3% | -3.16% (inactive) | -1.11% (inactive)
CCn1c(SCC(=O)c2ccc(OC)cc2)nnc1C(C)NC(=O)c1ccc(OC)cc1 (stereo not given) | 93% | 106% (inactive) | 93% (inactive) | 85.7% (inactive) | 88.2% (inactive) | -3.72% (inactive) | 91.9% | 88.2% | -1.2% (inactive) | -8.41% (inactive)
CCOc1ccccc1NC(=O)CSc1c(C)n[nH]c1C | 90% | 88% (inactive) | 90% (inactive) | 109% (inactive) | 113% (inactive) | 19.8% (inactive) | 92.7% | 113% | -3.07% (inactive) | -3.71% (inactive)
COc1ccc(NC(=O)C(C)Oc2ccc(/C(C)=N\O)cc2)cc1 (stereo not given) | 122% | 92% (inactive) | 122% (inactive) | 91.9% (inactive) | 90.4% (inactive) | 7.12% (inactive) | 83.3% | 90.4% | -7.33% (inactive) | -0.32% (inactive)
CN(C)c1nc(Oc2ccc(=O)n(C)n2)nc(N2CCOCC2)n1 | 94% | 98.5% (inactive) | 94% (inactive) | 95.7% (inactive) | 92.9% (inactive) | 1.74% (inactive) | 91.2% | 92.9% | -4.93% (inactive) | 1.64% (inactive)
CN1CC[n+]2cnc3ccccc3c21 | 100% | 92% (inactive) | 100% (inactive) | 108% (inactive) | 97.3% (inactive) | 8.2% (inactive) | 89.1% | 97.3% | -2.24% (inactive) | 6.23% (inactive)
CCOC(=O)/C=C1\SCC(=O)N1Cc1ccc(Br)cc1 | 112% | 94% (inactive) | 112% (inactive) | 79.5% (inactive) | 97.3% (inactive) | 3.96% (inactive) | 93.3% | 97.3% | -7.67% (inactive) | 4.13% (inactive)
COc1cc(OC)nc(NC(=O)CSc2nc3ccccc3o2)n1 | 87.5% | 82.5% (inactive) | 87.5% (inactive) | 97.7% (inactive) | 92.4% (inactive) | -2.58% (inactive) | 94.9% | 92.4% | -6.4% (inactive) | 2.95% (inactive)
COc1ccc(S(=O)(=O)N2CCN(C3CCCCCCC3)CC2)cc1 | 87.5% | 89.5% (inactive) | 87.5% (inactive) | 106% (inactive) | 93.9% (inactive) | -6.63% (inactive) | 100% | 93.9% | -2.11% (inactive) | -0.98% (inactive)
CCOC(=O)C(C)On1c(SC(C)C(=O)OCC)nc2ccccc2c1=O (stereo not given) | 131% | 102% (inactive) | 131% (inactive) | 93.4% (inactive) | 82.1% (inactive) | -19.7% (inactive) | 102% | 82.1% | -3.68% (inactive) | -6.61% (inactive)
CCOC(=O)c1ccc(NS(=O)(=O)c2cccc3nsnc23)cc1 | 90.5% | 106% (inactive) | 90.5% (inactive) | 113% (inactive) | 95.9% (inactive) | -3.26% (inactive) | 99.1% | 95.9% | 1.2% (inactive) | 2.22% (inactive)
